# Rev-erbA mod: modulates human Rev-erb alpha binding to DNA | P20393 | Rev-erbα–FITC-DNA binding, fluorescence polarization, 90 min | activity, % at 10 µM | 370,000 tested, 0.79% active | AID 1259318;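 active = activity above about 14%, limit read from the data; passing the limit was not always enough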;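 also: 0% = DMSO wells with 35 nM protein and 100% = DMSO wells with 750 nM protein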
# PG9 Ab binder: binds the HIV-1 gp120 antibody PG9. TR-FRET gp120-PG9 antibody binding. inhibition, % at 6.7 µM. 360,000 tested, 0.43% active; in the data active = inhibition above about 8.5%
# MC4R ag barr: human MC4R agonism via beta-arrestin; P32245; U2OS MC4R beta-arrestin complementation, luminescence; percent of melanotan II response, DMSO zero; 360,000 tested, 0.98% active; AID 540308; activation, % at 8.9 µM;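 active = activation above a per-plate cutoff, the mean activation of sample wells on that plate plus 3 SD, cut at about 8% in these data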
# Target sequence (P32245 whole entry, looked up): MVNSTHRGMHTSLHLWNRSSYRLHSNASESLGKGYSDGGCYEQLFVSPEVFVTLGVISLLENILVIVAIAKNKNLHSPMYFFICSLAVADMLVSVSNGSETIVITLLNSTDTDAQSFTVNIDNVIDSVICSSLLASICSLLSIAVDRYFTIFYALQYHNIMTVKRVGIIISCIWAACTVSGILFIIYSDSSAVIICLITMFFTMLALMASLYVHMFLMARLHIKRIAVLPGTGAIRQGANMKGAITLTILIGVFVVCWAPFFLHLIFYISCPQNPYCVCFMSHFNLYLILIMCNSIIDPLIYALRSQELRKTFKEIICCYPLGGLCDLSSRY
# MC4R antagonist: antagonists of human melanocortin 4 receptor (MC4R); MC4R-expressing cells, MTII-stimulated cAMP, LANCE TR-FRET; AID 540295; P32245; inhibition, % at 6.5 µM; 360,000 tested, 0.48% active;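 active = inhibition above its plate's cutoff, the mean of tested wells on that plate plus 3 SD, cut at about 29% in these data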;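 also: 0% = Melanotan II alone and 100% = Melanotan II plus saturating MCL0020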
#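 Material – human MC4R-expressing U2OS cells · Repeats – no replicates · Detection – TR-FRET with Eu-cAMP and labeled anti-cAMP, 671 nm · Times – compound 30 min, challenge 1 h, detection 1 h · Compound – single nominal compound dose of 6.5 µM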
# NTR1 agonist: activates human neurotensin receptor 1; P30989; activation, % at 20 µM; NTR1-U2OS beta-arrestin-GFP spot imaging, agonist mode; 330,000 tested, 0.17% active;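 active = activation at or above 40% of the spot to cytoplasm intensity ratio, with at least 20 cells analyzed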;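 also: 0% = DMSO without peptide and 100% = 100 nM NTR1 peptide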
# NR1D1 mod conf: confirmation of modulators of human Rev-erb alpha DNA binding | shares compounds with Rev-erbA mod | Rev-erb alpha FITC-DNA binding, fluorescence polarization, 90 min | activation, % at 25 µM | 3,000 tested, 61% active;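 active = activation at or above a set limit, or at least 3 SD above the negative control mean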;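 also: 0% = 35 nM protein with DMSO and 100% = 750 nM protein high control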
# RORg DNA counter: RORgamma DNA-binding activity, dose-response counter-screen; 910 tested, 8% active; IC50, µM; purified RORgamma protein-FITC-DNA binding, fluorescence polarization; AID 1259320; shares compounds with Rev-erbA mod;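 active = Compounds whose fitted half-maximal concentration for disrupting protein-DNA binding is below 10 micromolar; the record names Rev-erb in its text, so the target is in doubt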
# An asterisk follows results filed as active; i = inactive; . = not tested or not shown. An excerpt weighted towards active compounds, which were near 2.5% of everything screened.
SMILES,Rev-erbA mod,PG9 Ab binder,MC4R ag barr,MC4R antagonist,NTR1 agonist,NR1D1 mod conf,others
CCn1cc(C2N3CC4(C)CN2CC(C)(C3)C4=O)c2ccccc21 (stereo not drawn),50.0*,-1.1,0.2,4.5,-1.5,56.1*,RORg DNA counter=i
Cc1c(C(C)(C)C)sc(=NC(=O)c2ccccc2O)n1C,21.0*,-0.9,1.5,-0.1,8.7,-10.4,
O=C1NC(c2ccccc2)(c2ccccc2)C(=O)N1COP(=O)(O)O,-5.3,.,.,.,.,.,
COC(=O)C1CN(Cc2ccc(Cl)cc2)CCS(=O)(=O)N1Cc1cn(Cc2ccccc2)nn1 (stereo not drawn),0.0,.,.,.,.,.,
COc1ccc(N2CCCN(CC(=O)Nc3ccc(Cl)cc3)CC2)cc1,-4.3,.,.,.,.,.,
CC(C)(C)S(=O)(=O)N1C[C@@H]2CC(=O)C(CCO)=C2[C@H]1CCO,-11.2,0.0,.,.,.,.,
N#Cc1cc(C#N)c(N2CCN(c3cccc(Cl)n3)CC2)nc1N,25.6*,-1.6,-2.7,2.2,6.9,71.5*,RORg DNA counter=i
CS(=O)(=O)c1ccc2nc(NC(=O)c3cc(-c4ccccc4)nn3-c3ccccc3)sc2c1,42.4*,0.1,0.3,4.1,4.1,18.8*,
O=[N+]([O-])c1cccc(-c2nc(-c3cccs3)c(-c3cccs3)[nH]2)c1,28.5*,0.1,4.4,7.0,27.3,25.3*,
Cc1cc(C)c2c(n1)sc1c(-c3ccccc3)c(C#N)c(N)nc12,23.1*,3.3,3.5,-6.0,13.9,4.2,
Fc1ccc2nc(Nc3nc4cc5c(cc4s3)OCCO5)sc2c1,32.0*,-5.3,0.1,1.4,4.7,39.4*,RORg DNA counter=>40
CCOc1ccc2nc(N/C(N)=N/C(=S)Nc3cccc(OC)c3)nc(C)c2c1,32.5*,-0.2,-1.4,9.2,0.7,3.5,
Cc1ccc(NC(=O)Cc2ccc(-n3cccc3)cc2)c(C)c1,-2.1,1.4,2.3,0.5,-1.3,.,
O=C(CSc1ncnc2c1oc1ccccc12)Nc1ccccc1F,606.2*,0.6,0.5,9.5,-0.5,615.7*,RORg DNA counter=>40
CCc1cc2cc(C)cc(C)c2nc1SCC(=O)N1CCCC1,58.1*,1.2,2.2,-1.1,10.3,41.4*,RORg DNA counter=>40
CC(OC(=O)c1cc2c(ccc3ccccc32)oc1=O)c1nc2ccccc2s1 (stereo not drawn),54.1*,-1.6,-3.7,1.8,9.8,32.7*,RORg DNA counter=>40
CCOC(=O)c1nn(-c2ccc(Cl)cc2)c2nc(-c3ccc(C)cc3)c(C#N)c(=O)n12,36.3*,0.1,0.3,9.4,4.4,37.1*,RORg DNA counter=>40
Cc1cc(Br)ccc1NC(=O)c1sc2ncnc(N3CCN(c4ccccn4)CC3)c2c1C,69.1*,-2.7,-1.1,-13.5,-1.0,8.5,
Cc1ccccc1CS(=O)(=O)Cc1ccc(C(=O)Nc2cccc(Cl)c2F)o1,4.7,.,.,.,.,.,
CCCCCCCCN1C(=O)[C@@H](CC(=O)NCc2ccc(OC)c(OC)c2)C[C@@]2(C(=O)OC)C1=C[C@H](COCc1ccccc1)O[C@@H]2C,-1.1,.,.,.,.,.,
CC(C)c1ccc(S(=O)(=O)c2nnn3c2nc(N2CCCCC2)c2ccccc23)cc1,29.9*,-0.5,-1.4,10.6,3.1,28.5*,
COc1ccc(NC(=O)NNC(=O)c2cc3ccccc3cc2O)cc1,45.5*,-1.2,-2.1,10.2,0.8,29.6*,RORg DNA counter=>40
CCOc1ccc(-n2c(SCC(=O)Nc3ccc(S(=O)(=O)Nc4nccs4)cc3)nnc2-c2ccc(C(C)(C)C)cc2)cc1,0.5,.,.,.,.,.,
O=C(NCc1ccccc1)[C@@H]1CCCN1C(=O)[C@H]1CCCN1C(=O)c1ccc(F)c(C(F)(F)F)c1,0.0,-0.1,.,.,.,.,
CCOc1ccc(-n2c(SCC(=O)N3CCc4ccccc43)nnc2-c2c[nH]c3ccccc23)cc1,93.0*,-0.3,-0.2,4.6,-1.4,23.9*,
SMILES,Rev-erbA mod,PG9 Ab binder,MC4R ag barr,MC4R antagonist,NTR1 agonist,NR1D1 mod conf,others
CN(C)C(=O)c1cccc(-c2cnc3c(NC=O)cc(-c4cc(F)c(F)c(F)c4)cn23)c1,-5.2,0.1,3.6,-6.7,.,.,
CN1CC=C(c2ccc(C(F)(F)F)cc2)N(c2ccc(Br)cc2)C1=O,-3.6,.,.,.,.,.,
CN1C(=O)[C@@]2(C3=C(CCCC3=O)OC3=C2C(=O)CC(C)(C)C3)c2ccccc21,-3.0,-0.4,.,.,.,.,
C[C@H]1C2CC(OC(=O)Nc3ccc(C#N)cc3)C(C2)[C@H]2CCCCN21 (stereo partly drawn),8.4,.,.,.,.,.,
CSc1ccc(C#N)cc1NC(=O)c1ccccc1,-4.3,-3.2,-1.4,13.2,0.1,.,
Cc1coc2cc3oc(=O)c(Cc4ccccc4)c(C)c3cc12,32.1*,4.7,-1.2,1.0,2.1,42.6*,RORg DNA counter=>40
Cc1coc2c(C)c3oc(=O)c(CCC(=O)N(C)CC(=O)O)c(C)c3cc12,1.9,-0.2,-0.4,-8.2,-0.3,.,
Cn1c(/C(C#N)=C(\O)c2ccc(Cl)s2)nc2ccccc21,49.7*,7.1,-1.9,6.3,0.2,12.4,
CC1CCC2(CCC(=O)N2CCCO)CC1 (stereo not drawn),16.8,.,.,.,.,.,
CCc1ccc(NC(=O)c2sc3nc(C)nc(N4CCN(c5ccccn5)CC4)c3c2C)cc1,28.4*,0.2,-0.1,6.8,-0.2,21.5*,
CCCCNc1c(-c2ccc(Sc3ccc(OC)cc3)cc2)nc2cc(C)ccn12,21.2*,3.7,-1.1,23.6,9.1,11.3,
COc1ccc2cc(C(=O)NCc3ccccc3)c(=O)oc2c1,40.2*,-2.3,-0.4,15.2,0.7,11.2,
COc1ccc2oc(=O)c(C(=O)NCc3ccc(F)cc3)cc2c1,29.8*,2.0,-1.2,-10.2,0.0,12.7,
CC(=O)Nc1ccc(N2C(=O)c3cccc4c(O)ccc(c34)C2=O)cc1,28.6*,-6.7,-0.6,5.1,-1.9,39.6*,RORg DNA counter=1.25*
COc1ccc(C(=O)Nc2ccccc2C(=O)Nc2ccccc2)cc1,67.6*,-0.6,-2.3,4.3,.,45.4*,RORg DNA counter=>40
Cc1ccccc1N1CCN(C2=Nc3ccccc3Sc3ccccc32)CC1,0.3,.,.,.,.,.,
CCOC(=O)c1cc(-c2ccccc2)sc1NC(=O)CN1C(=O)c2ccccc2C1=O,33.2*,-1.1,-0.9,3.7,1.6,8.1,
CC1CCCN(c2cccc3c2S(=O)(=O)N([C@H](C)c2ccccc2)C[C@@H](COCc2ccccc2)O3)C1 (stereo partly drawn),0.9,-0.5,.,.,.,.,
COc1cc(NC(=O)c2cc(S(=O)(=O)N3CCCCC3)ccc2N2CCOCC2)cc(OC)c1,22.3*,-1.2,-2.5,11.7,0.2,-5.9,
C#CCNC(=O)C[C@@H]1C[C@]2(C(=O)OCC)CCC3=C2N(CCC3)C1=O,-5.2,.,.,.,.,.,
Cc1ccc(S(=O)(=O)N(CC(=O)NC2CCC(C)CC2)c2cc(C)cc(C)c2)cc1 (stereo not drawn),7.7,.,.,.,.,.,
CCCC[C@H]1C2CC(OC(=O)Nc3cccc(Cl)c3)C(C2)[C@H]2CCCCN21 (stereo partly drawn),-0.3,.,.,.,.,.,
CCOc1ccc2nc(N/C(N)=N/C(=S)Nc3cccc(C)c3)nc(C)c2c1,34.8*,-0.4,-1.4,2.3,10.8,36.7*,RORg DNA counter=>40
